# Measurements reported in PMC2978023 (Journal of immunology (Baltimore, Md. : 1950), 2008).
# Ends that are not written are not given here.
# Columns and labels:
# [1] = tested on: PMN; details: cited from earlier work; for effect on PMN apoptosis: ref [6]–[9]
# [2] = tested on: human PMNs; details: 16 h
# [3] = biological target: recombinant purified β2 subunit (Homo sapiens, UniProt P05107); assay: Solid-phase binding to purified β2 subunit; details: for recognition by individual integrin subunits (in words): solid-phase binding, αM versus β2
# recombinant purified β2 subunit, sequence (P05107 23-769): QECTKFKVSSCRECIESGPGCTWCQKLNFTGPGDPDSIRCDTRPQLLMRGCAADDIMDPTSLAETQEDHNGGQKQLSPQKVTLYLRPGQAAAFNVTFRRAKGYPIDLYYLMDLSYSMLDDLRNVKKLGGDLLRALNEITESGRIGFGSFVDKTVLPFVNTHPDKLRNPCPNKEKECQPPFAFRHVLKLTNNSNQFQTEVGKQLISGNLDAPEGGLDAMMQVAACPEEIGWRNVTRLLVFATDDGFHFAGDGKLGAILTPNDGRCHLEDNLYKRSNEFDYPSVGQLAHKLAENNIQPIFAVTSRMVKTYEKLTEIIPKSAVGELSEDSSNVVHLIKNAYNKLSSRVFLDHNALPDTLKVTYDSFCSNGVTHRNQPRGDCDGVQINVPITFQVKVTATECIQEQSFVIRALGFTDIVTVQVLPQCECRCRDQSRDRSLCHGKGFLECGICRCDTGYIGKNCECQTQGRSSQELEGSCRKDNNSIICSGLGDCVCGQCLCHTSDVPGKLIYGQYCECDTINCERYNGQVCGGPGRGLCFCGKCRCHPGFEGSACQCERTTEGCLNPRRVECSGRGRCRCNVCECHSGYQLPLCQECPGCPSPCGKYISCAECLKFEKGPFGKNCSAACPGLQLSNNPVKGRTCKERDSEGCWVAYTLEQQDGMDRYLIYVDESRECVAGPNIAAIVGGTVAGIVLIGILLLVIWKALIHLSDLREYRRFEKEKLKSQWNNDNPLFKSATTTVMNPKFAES
# How it was run: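 Purified recombinant αMβ2, αM or β2 (from HEK293 lines) was coated overnight at 4°C in TBS with 10 mM n-octyl-β-D-glucopyranoside and postcoated with 0.5% PVP for 1 h at 37°C. Biotinylated Plg or Ang(1–4) (0–10 μM) was bound for 2 h at 37°C in the same buffer plus 1 mM CaCl₂/MgCl₂. Binding was detected with alkaline phosphatase–avidin and pNPP at A405. Kd came from a one-site binding fit.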
# [4] = tested on: αMβ2 on K562 cells; assay: Soluble ligand binding to K562 cells expressing αMβ2, FACS; design: species or system human; details: 40 min, 37 °C
# How it was run: (§1)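 Transiently transfected K562 cells were incubated with soluble Alexa 488-labelled Plg or Ang(1–4) for 40 min at 37°C in HBSS containing 1 mM CaCl₂ and 1 mM MgCl₂. Cells were washed twice and bound ligand was quantified by FACS; three independent experiments. For inhibition, cells were pretreated for 20 min at 37°C with function-blocking anti-αM or anti-β2 mAbs (20 μg/ml) or NIF (20 nM).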
# [5] = tested on: Bax; assay: Bax cleavage in PMN lysates, Western blot; format: cell-based, human; details: PMN lysate, 16 h; proteins 1 μM, peptides 100 μM; six donors
# [6] = tested on: Akt; assay: Akt phosphorylation in PMNs, Western blot; format: cell-based, human; details: PMN stimulated with 1 nM PMA, 30 min, 37 °C; proteins 1 μM, peptides 100 μM
# How it was run: (§2)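 Human PMNs stimulated with 1 nM PMA were incubated with ligands for 30 min at 37°C in HBSS with 1 mM CaCl₂, 1 mM MgCl₂, 0.1% BSA, pH 7.4. Cells were lysed in ice-cold Tris/EDTA/detergent buffer with phosphatase and protease inhibitors. Equal protein was immunoblotted for phospho- and total Akt or ERK1/2, with actin. Inhibition arm: 20 min pretreatment at 37°C with 10 μM Akt inhibitor, 50 μM PD98059, 50 nM NIF, or F(ab′)₂ anti-αM or anti-MHC-1 (20 μg/ml), then 1 μM Plg.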
# [7] = tested on: ERK1/2; assay: ERK1/2 phosphorylation in transfected K562 cells, Western blot; format: cell-based, human; details: 37 °C; for ERK1/2 activation, αM cells: K562 expressing αM, 30 min; for ERK1/2 activation, αMβ2 cells: K562 expressing αMβ2, 30 min; for ERK1/2 phosphorylation, mock and β2 cells: K562 mock or expressing β2, 30 min
# How it was run: (§3)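 Transiently transfected K562 cells (αM, β2, αMβ2 or mock) were exposed to ligands for 30 min at 37°C and lysed in ice-cold buffer. Equal protein was run on SDS-PAGE and blotted with the PathScan Multiplex Western Cocktail I, then reprobed for total ERK1/2; blots shown are representative of three experiments.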
# [8] = tested on: mock-transfected K562 cells; assay: Apoptosis of mock-transfected K562 cells, annexin V, FACS; format: cell-based, human; details: 16 h, 37 °C; proteins 1 μM, peptides 100 μM; no ligand 81 ± 8; mean ± SEM, n = 5
# [9] = tested on: caspase-3; assay: Caspase-3 cleavage in PMN lysates, Western blot; format: cell-based, human; details: PMN lysate, 16 h; proteins 1 μM, peptides 100 μM; six donors
# [10] = tested on: Bax; assay: Bax cleavage in K562 cell lysates, Western blot; format: cell-based, human; details: K562 αMβ2 transfectants, 24 h, 37 °C; proteins 1 μM, peptides 100 μM
# [11] = tested on: Akt; assay: Akt phosphorylation in transfected K562 cells, Western blot; format: cell-based, human; details: 37 °C; for Akt phosphorylation, αM, β2 and mock cells: K562 expressing αM or β2, or mock-transfected, 30 min; for Akt phosphorylation, αMβ2 cells: K562 expressing αMβ2, 30 min
# How it was run: as §3
# [12] = tested on: β2 subunit on K562 cells; assay: Soluble ligand binding to K562 cells expressing β2, FACS; design: species or system human; details: 40 min, 37 °C
# How it was run: as §1
# [13] = tested on: αM subunit on K562 cells; assay: Soluble ligand binding to K562 cells expressing αM, FACS; design: species or system human; details: 40 min, 37 °C
# How it was run: as §1
# [14] = tested on: caspase-8; assay: Caspase-8 cleavage in K562 cell lysates, Western blot; format: cell-based, human; details: K562 αMβ2 transfectants, 24 h, 37 °C; proteins 1 μM, peptides 100 μM
# [15] = tested on: caspase-3; assay: Caspase-3 cleavage in K562 cell lysates, Western blot; format: cell-based, human; details: K562 αMβ2 transfectants, 24 h, 37 °C; proteins 1 μM, peptides 100 μM
# [16] = tested on: caspase-8; assay: Caspase-8 cleavage in PMN lysates, Western blot; format: cell-based, human; details: PMN lysate, 16 h; proteins 1 μM, peptides 100 μM; six donors
# [17] = tested on: αMβ2; assay: αMβ2 clustering on PMNs, fluorescence microscopy; format: cell-based, human; details: 4 h, 37 °C; proteins 1 μM, peptides 100 μM; anti-αM OKMI staining; four donors
# How it was run: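 Human PMNs were exposed to ligands (proteins 1 μM, peptides 100 μM) for 4 h at 37°C, or to 1 μM Plg together with clustering inhibitors at the final concentrations used in apoptosis assays. Cells were fixed in 4% paraformaldehyde and stained with anti-αM mAb OKMI plus Alexa 488 goat anti-mouse IgG. They were cytospun, mounted and imaged by fluorescence microscopy (×40/0.7 NA); PMNs came from four donors.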
# [18] = tested on: ERK1/2; assay: ERK1/2 phosphorylation in PMNs, Western blot; format: cell-based, human; details: PMN stimulated with 1 nM PMA, 30 min, 37 °C; proteins 1 μM, peptides 100 μM
# How it was run: as §2
# [19] = tested on: αMβ2 on PMN; assay: Soluble Alexa 488-labeled ligand binding to PMN, FACS; design: species or system human; details: clustering inhibitor, 1 h, 37 °C, mean ± SEM, n = 3
# How it was run: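 Human PMNs were incubated for 1 h at 37°C in HBSS/Ca²⁺/Mg²⁺ with soluble Alexa 488-labelled Plg or Fg, with or without clustering inhibitors. After two buffer washes, bound ligand was read by FACS; mean ± SEM, n = 3.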
substance,measurement,setting,value
GM-CSF: agent that promotes PMN responsiveness,effect on PMN apoptosis,[1],delay PMN apoptosis
IL-8: agent that promotes PMN responsiveness,effect on PMN apoptosis,[1],delay PMN apoptosis
KIIPFNRLTIG [P2-C],"PMN early/late apoptosis (% annexin V+ cells), no inhibitor",[2]; 100 μM,20.1 ± 4%
same,Kd,[3],50 nM
TNF-α,effect on PMN death,[1],promote PMN death
angiostatin [Ang(1–4)],"soluble ligand binding, αMβ2 cells (in words)",[4],bound both ligands
same,22-kDa Bax fragment,[5],detected
same,Akt phosphorylation,[6],negligible
same,"ERK1/2 activation, αM cells",[7],poorly induced
same,"ERK1/2 activation, αMβ2 cells",[7],poorly induced
same,"ERK1/2 phosphorylation, mock and β2 cells",[7],poorly induced
same,"K562 early/late apoptosis (% annexin V+ cells), mock",[8],78 ± 8%
same,18-kDa caspase-3 fragment,[9],detected
same,"Bax cleavage product, αMβ2 cells",[10],present
same,"Akt phosphorylation, αM, β2 and mock cells",[11],failed to induce Akt activation
same,"Akt phosphorylation, αMβ2 cells",[11],failed to induce Akt activation
same,"soluble ligand binding, β2 cells (in words)",[12],failed to bind soluble Ang([1]– [4])
same,"soluble ligand binding, αM cells (in words)",[13],bound both ligands
same,"caspase-8 cleavage product, αMβ2 cells",[14],present
same,"caspase-3 cleavage product, αMβ2 cells",[15],present
same,caspase-8 fragment,[16],detected
same,recognition by individual integrin subunits (in words),[3],recognized only by the αM and not by the β2 subunit
same,αMβ2 macroclusters on PMN surface,[17],did not support αMβ2 clustering
fibrinogen [Fg],"soluble ligand binding, αMβ2 cells (in words)",[4],bound soluble Fg
same,22-kDa Bax fragment,[5],absent
same,Akt phosphorylation,[6],robust Akt phosphorylation
same,"ERK1/2 activation, αM cells",[7],strongly induced
same,"ERK1/2 activation, αMβ2 cells",[7],strongly induced
same,"ERK1/2 phosphorylation, mock and β2 cells",[7],poorly induced
same,"K562 early/late apoptosis (% annexin V+ cells), mock",[8],72 ± 13%
same,18-kDa caspase-3 fragment,[9],absent
same,"Bax cleavage product, αMβ2 cells",[10],not detected
same,"Akt phosphorylation, αM, β2 and mock cells",[11],not in K562 cells expressing the individual αM or β2 subunits (Fig. 6A) or mock-transfected cells
same,"Akt phosphorylation, αMβ2 cells",[11],robust Akt phosphorylation
same,"soluble ligand binding, β2 cells (in words)",[12],bound soluble Fg
same,"soluble ligand binding, αM cells (in words)",[13],bound soluble Fg
same,"caspase-8 cleavage product, αMβ2 cells",[14],not detected
same,"caspase-3 cleavage product, αMβ2 cells",[15],not detected
same,caspase-8 fragment,[16],absent
same,effect on PMN apoptosis,[1],delay PMN apoptosis
same,ERK1/2 activation,[18],induced ERK1/2 activation
same,recognition by individual integrin subunits (in words),[3],engage both integrin subunits
same,αMβ2 macroclusters on PMN surface,[17],detected
methyl-β-cyclodextrin [MβCD],"ligand binding, inhibitor, no ligand (background)",[19],3.09 ± 0.4 MFI
same,"PMN early/late apoptosis (% annexin V+ cells), inhibitor + Fg","[2]; clustering inhibitor + Fg 1 μM, 37 °C, mean ± SEM, n = 5",59.3 ± 15%
same,"PMN early/late apoptosis (% annexin V+ cells), inhibitor + P1","[2]; clustering inhibitor + P1 100 μM, 37 °C, mean ± SEM, n = 5",66.3 ± 18%
same,"PMN early/late apoptosis (% annexin V+ cells), inhibitor + P2-C","[2]; clustering inhibitor + P2-C 100 μM, 37 °C, mean ± SEM, n = 5",75.6 ± 17%
same,"PMN early/late apoptosis (% annexin V+ cells), inhibitor + Plg","[2]; clustering inhibitor + Plg 1 μM, 37 °C, mean ± SEM, n = 5",75.0 ± 13%
